The nature of the series: Toxicity liver stage against HepG2, at 10uM. The class given is cell-based. Set-up: test concentration 10 uM, cell line HepG2-A16-CD81EGFP. The conditions noted are these: human, HepG2-A16-CD81EGFP cells; read-out: INHIBITION
In short, it runs like this: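 Uninfected HepG2-A16-CD81EGFP cells, 3 × 10^3 per well, 1536-well, plated on prespotted compound at 10 μM final, parasite-free screening media added to match infected plates; puromycin 10 μM positive, DMSO 0.5% negative; run in parallel with 48 h PbLuc assay at 37 °C, 5% CO2; viability by CellTiter-Glo luminescence, normalized to controls.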

The structures appear in SMILES notation.

With `CN(C)CCn1c2c(ccc1=O)CCN(C(=O)c1cccs1)CC2`, the cytotoxicity at 10 µM was determined as 0.0915%. Next, `COC(=O)CN1CCCN(C(=O)CCOc2cccc(C)c2C)CC1`: -1.73%. Regarding `CCc1ccc(CN2CCN(c3ccc(Cl)nn3)CC2)nc1`, the cytotoxicity at 10 µM was -2.98%. Turning to `CN(C)S(=O)(=O)NCc1cccnc1Oc1ccc(F)cc1F`, the cytotoxicity at 10 µM was found to be 8.49%. With `Cc1cccc(CN2CCS(=O)(=O)[C@@H]3CCN(S(C)(=O)=O)CC[C@@H]32)n1`, the cytotoxicity at 10 µM is -3.34%.

Turning to `Cc1ccc(N2C[C@@H]3CN(C(=O)c4ccccc4)CCO[C@@H]3C2)nn1`, the cytotoxicity at 10 µM was -5.52%. Next, `COC(=O)CCNC(=O)c1nnn(-c2ccc(C)cc2)c1C1CC1`: -0.121%; `Cc1nc(C2CCCN(C(=O)C3=NN(C(C)C)C(=O)CC3)C2)no1` (stereo not drawn): -3.32%.

Take `COCC1CC2(CCN(C(=O)c3ccc(C)nc3)CC2)CO1` (stereo not drawn): the cytotoxicity at 10 µM was -127%.

On to `O=C(OCC1CCN(c2ccccc2)C1)c1cscn1` (stereo not drawn), for which the cytotoxicity at 10 µM came to 1.27%. Turning to `Cc1ccsc1CN1C[C@@H]2CN(Cc3cccnc3)CCO[C@@H]2C1`, the cytotoxicity at 10 µM came to 8%. As to `CC(C)CNC(=O)N1CC[C@@H]2CN(Cc3cccnc3)S(=O)(=O)[C@@H]2CC1`, the cytotoxicity at 10 µM is -93.6%.

For the compound `CS(=O)(=O)NCc1cc(-c2cc(F)cc(F)c2)nc(N2CCCC2)n1`, the cytotoxicity at 10 µM was -1.53%. As for `COC(=O)CNC(=O)c1cccc(C(=O)N(C)c2ccccc2)c1`, the cytotoxicity at 10 µM is 6.93%.

For `COCCOCc1cccc(NC(=O)N2CCCC2c2ccncc2)c1` (stereo not drawn), the cytotoxicity at 10 µM is 6.79%. Next, `COc1cccc(C2(CNC(C)c3nnc(C)o3)CCCC2)c1` (stereo not drawn): -1.64%; `CCS(=O)(=O)NCc1cc(Br)c(OC)c(OC)c1`: -6.83%. For the compound `O=C(C(c1ccccc1)S(=O)(=O)c1ccccc1)N1CCCCC1` (stereo not drawn), the cytotoxicity at 10 µM is -6.01%. Consider `CN(C)CC1CSCCCN1C(=O)Nc1ccc(C(C)(C)C)cc1` (stereo not drawn), for which the cytotoxicity at 10 µM came out at 6.79%. Turning to `Cc1ccc(CN2CC[C@@H]3[C@@H](CO[C@H]3CN3CCN(C)CC3)C2)s1`, the cytotoxicity at 10 µM is 7.57%. The value for `CCOCc1nc2c(c(N(C)Cc3ccsc3)n1)CCNCC2` was 11.1%; that for `CCc1cnc(N2CC3(CCN(C(=O)c4ccoc4)C3)C2)nc1` was -8.37%; that for `COc1cc(C)nc(N2CCN(C(=O)CCc3ccsc3)CC2)n1` was 10%. As for `COCCN1CCc2ncnc(NC3CC3)c2CC1`, the cytotoxicity at 10 µM was found to be 5.62%. Take `O=C(NC1CC1)[C@H]1C[C@H]2OCC[C@H]2N(Cc2cccc3ccccc23)C1`: the cytotoxicity at 10 µM stood at 2.64%.

On to `COCC(=O)N1CCC2(C1)c1ccccc1S(=O)(=O)N2C` (stereo not drawn), for which the cytotoxicity at 10 µM was 3.57%. As to `O[C@]12CCNC[C@H]1CN(c1nccc3ccccc13)CC2`, the cytotoxicity at 10 µM amounted to 12.3%. For `O=C(NS(=O)(=O)c1cc(Cl)sc1Cl)c1cccc2c1OCCO2`, the cytotoxicity at 10 µM was found to be 5.32%. Next, `CCCNC(=O)CNC(=O)c1scnc1C`: 8.86%; `CCc1nc(C(=O)N2CCN(C)CC2)nn1-c1ccccc1Cl`: 2.1%; `Cc1ncc(CNCC(=O)NC2CCCCC2)n1-c1ccccc1`: -4.75%. With `CC(=O)N(C)Cc1nn(C)c2c1CN(Cc1ccsc1)C2`, the cytotoxicity at 10 µM is -134%. `CC(C)(C)NC(=O)[C@@H]1CNC[C@]12Cc1ccccc1C(=O)N2`: the cytotoxicity at 10 µM is -0.42%. Next, `Cc1ccnc(N2Cc3cnn(Cc4ccc(F)cc4)c3C2)n1`: 3.59%; `Cc1noc(CNc2ccc(CC(=O)N3CCSCC3)cc2)n1`: -2.29%. In the case of `CC(Cc1cn(CCc2nc(N)cc(O)n2)nn1)c1ccccc1` (stereo not drawn), the cytotoxicity at 10 µM is -5.58%. As for `Cc1noc(CCNC(=O)NCc2ccc(N3CCCCC3)cc2)n1`, the cytotoxicity at 10 µM was determined as 9.47%.

As to `CN1CCN(Cc2ccccc2CNC(=O)c2cc(Br)ccc2F)CC1`, the cytotoxicity at 10 µM stood at 6.37%. Next, `CCc1nccn1-c1cncc(C2CCCN2Cc2ccccc2)n1` (stereo not drawn): -1.17%; `Clc1cccc(CNc2cnn(CCN3CCCCC3)c2)c1`: 0.889%. With `NC(=O)CSCC(=O)N1CCc2cc(Cl)cc(Cl)c2C1`, the cytotoxicity at 10 µM turned out to be 27.9%.

With `COc1nccc(N2CC[C@@H](N3CCCCCC3)[C@H](O)C2)c1C#N`, the cytotoxicity at 10 µM was -152%. Consider `CC(Cn1cccn1)NCC(=O)N(C)Cc1ccsc1` (stereo not drawn), for which the cytotoxicity at 10 µM was -7.32%. The value for `CCOc1ncccc1NC(=O)NC1CCN(C(=O)C2CC2)CC1` was -13.6%; that for `CN(C)c1cc(C(=O)NCCc2nnc(-c3ccco3)[nH]2)ccn1` was -0.653%; that for `CCN(CC)S(=O)(=O)CCNC(=O)c1cc2cccc(F)c2o1` was -3.12%. As for `CCN(C)C[C@@H]1CN(C(=O)c2cc(C(F)(F)F)n[nH]2)C[C@@H]1CO`, the cytotoxicity at 10 µM was -12.1%.

Regarding `CCNC(=O)c1sccc1N(C)S(=O)(=O)c1ccc(Cl)cc1`, the cytotoxicity at 10 µM was found to be 10.8%. The value for `CS(=O)(=O)N1C[C@H]2CC[C@@H](C1)N(Cc1ccsc1)C2` was 44.7%; that for `CC(=O)N1CCN(C(=O)NCc2csc(Br)c2)CC1` was -6.31%. `NCC1CCC(C(NC(=O)C2CC2)c2ccccn2)CC1` (stereo not drawn): the cytotoxicity at 10 µM is -12.6%. `O=C(Nc1ccccn1)C1CCN(Cc2cc3c(cc2O)OCO3)CC1`: the cytotoxicity at 10 µM was 7.19%.

Regarding `c1cc(CC2CCCNC2)nc(NCCc2cnccn2)c1` (stereo not drawn), the cytotoxicity at 10 µM worked out at 3.64%.

For the compound `CCS(=O)(=O)N1C[C@@H]2CN(Cc3cnn(C)c3)CCO[C@@H]2C1`, the cytotoxicity at 10 µM is -0.646%. In the case of `CN1C(=O)CO[C@H]2CN(C(=O)Nc3ccc(F)cc3)C[C@H]21`, the cytotoxicity at 10 µM is -2.22%.

For `CNC(=O)[C@H]1C[C@@H]2CN(C(=O)c3ccncc3F)C[C@@H]2N1C`, the cytotoxicity at 10 µM is -111%. Next, `Cc1cc(-c2ccc(=O)n(CCNC(=O)C3CCC3)n2)c(C)o1`: -2.32%; `Cc1noc(C)c1CN1CCO[C@H]2CN(Cc3cccnc3)C[C@H]21`: -2.61%. Take `CO[C@@H]1CCN(c2ncc(F)cn2)[C@@H]2CN(Cc3cccnc3)C[C@@H]21`: the cytotoxicity at 10 µM was 11.8%. Regarding `Cc1cnn(CC2CN(CC(=O)Nc3cccnc3)CCO2)c1` (stereo not drawn), the cytotoxicity at 10 µM was determined as 8.1%. Regarding `COc1cccc(CCCNC(=O)N2CCC(O)(C(F)(F)F)C2)c1` (stereo not drawn), the cytotoxicity at 10 µM is -4.25%. In the case of `Cc1noc([C@H]2C[C@H]3OCC[C@H]3N(S(C)(=O)=O)C2)n1`, the cytotoxicity at 10 µM was -115%. Take `Cc1oncc1C(=O)N1CCC2(CCN(Cc3ccccn3)C2=O)C1` (stereo not drawn): the cytotoxicity at 10 µM was -11.4%. As to `Cc1ccsc1CN(Cc1nc2c(cnn2C)c(=O)[nH]1)C(C)C`, the cytotoxicity at 10 µM was -7.27%. `CCC1=N[C@@]2(CC[C@@H]3CN(Cc4ccccc4F)C[C@@H]32)C(=O)N1`: the cytotoxicity at 10 µM was -1.22%.

For `Cc1c(C)n(CC(O)CN2CCCCCC2)c2c(Cl)cccc12` (stereo not drawn), the cytotoxicity at 10 µM was -21.9%. Consider `CCn1c(C)cc(-c2csc(Cn3ccc(=O)[nH]c3=O)n2)c1C`, for which the cytotoxicity at 10 µM stood at 10.2%. Next, `Cc1nn(C2CCS(=O)(=O)C2)c(O)c1Cc1cccc(Cl)c1` (stereo not drawn): -46.9%; `CC(C)(O)CN1CCN(C(=O)c2sccc2C2CC2)CC1`: 5.37%. Next, `CN(CCN1CCOCC1)C(=O)CCCc1ccccc1`: -8.28%; `CC(=O)NCCNC(=O)N(C)Cc1ccc2c(c1)OCCO2`: -1.59%; `Cn1nc(CNC(=O)C2CCN(S(C)(=O)=O)CC2)cc1C1CC1`: -2.87%.

Consider `CC1(C)CNC(=O)c2nc(-c3ccccc3)[nH]c2C1`, for which the cytotoxicity at 10 µM is -7.28%.

Turning to `CCNc1nc(C)c(C(=O)N(C)Cc2noc(C)n2)s1`, the cytotoxicity at 10 µM was found to be 2.43%. Regarding `c1ccc(-c2cc(CNCCN3CCCC3)c3nnnn3c2)cc1`, the cytotoxicity at 10 µM is -17.4%.

Take `Cc1sc(C(=O)NS(C)(=O)=O)cc1-c1ccc(F)cc1`: the cytotoxicity at 10 µM turned out to be 2.53%.

As for `O=C(c1cc(-n2cccn2)ccn1)N(CC1CCC1)CC(F)(F)F`, the cytotoxicity at 10 µM was determined as 6.4%. As to `c1ccc(CN2CCC3(CC2)CC(Nc2nccs2)CO3)nc1` (stereo not drawn), the cytotoxicity at 10 µM was -78.2%. As for `Cn1cccc1C(=O)N1CCCC1c1ccc(CN2CCOCC2)cn1` (stereo not drawn), the cytotoxicity at 10 µM was 1.43%. `CCn1nccc1CNC(=O)C1CC1`: the cytotoxicity at 10 µM is -12.2%.

For the compound `CCN(c1ccc(C(=O)N2CCCC2)cc1)S(=O)(=O)CC`, the cytotoxicity at 10 µM is -9.75%. As for `CCc1nnc2n1CCN(C(=O)c1ccc(-c3ccco3)[nH]c1=O)C2`, the cytotoxicity at 10 µM is -11.5%. The value for `O=C(CN1CCCc2cc(F)cc(F)c21)Nc1ccc(Br)cn1` was 11%. On to `Cc1cc(C)n(-c2cncc(N3CCN(C(=O)CN(C)C)CC3)n2)n1`, for which the cytotoxicity at 10 µM was -2.09%.

Turning to `CCc1nc(C2CCCN2CC(=O)Nc2nnc(C)s2)no1` (stereo not drawn), the cytotoxicity at 10 µM is -1.73%.

As for `Cc1nc(N2CCCC2)ncc1C(=O)Nc1ccc(Br)cc1`, the cytotoxicity at 10 µM is -1.85%. Regarding `Cc1nnc(SC2CCN(c3sccc3C#N)C2=O)[nH]1` (stereo not drawn), the cytotoxicity at 10 µM amounted to 7.25%.

For `O=C1CC(N2CCN(c3ccc(F)cc3)CC2)C(=O)N1Cc1cccs1` (stereo not drawn), the cytotoxicity at 10 µM is -0.31%. Take `Cn1cc(C2SCC(=O)Nc3c2c(=O)[nH]n3C2CCOCC2)cn1` (stereo not drawn): the cytotoxicity at 10 µM was -0.348%. Consider `CCC1=N[C@@]2(CC[C@@H]3CN(C(=O)NCc4ccccc4)C[C@@H]32)C(=O)N1`, for which the cytotoxicity at 10 µM was -10.3%. Regarding `COc1cc(C)ccc1C(=O)N1C[C@@H](CN(C)CCO)[C@@H](CO)C1`, the cytotoxicity at 10 µM is 1%.

In the case of `CC(C)n1nccc1NC(=O)NCCc1nc2ccc(F)cc2n1C`, the cytotoxicity at 10 µM is -7.85%. Next, `CCN(CC(=O)N(C)C)C(=O)c1nc(C)n(-c2ccccc2Cl)n1`: 7.3%.

These data come from ChEMBL document CHEMBL4513216, “Probing the Open Global Health Chemical Diversity Library for Multistage-Active Starting Points for Next-Generation Antimalarials” (ACS Infect Dis, 2020).
